High-throughput results as filed in PubChem BioAssay.
OX1R antag-1: blocks the human orexin 1 receptor | O43613 | OX1R-expressing cells, FRET antagonist read-out | inhibition, % at 6.6 µM | 1.8% of 330,000 active | AID 485270; in the data active = inhibition mostly above about 38%, no sharp cut-off; inactive = mostly below about 40%
GPR7 antagonist: human neuropeptides B/W receptor 1 antagonism. inhibition, % at 4.4 µM. 1.1% of 290,000 active. P48145. GPR7-expressing cells, fluorescence antagonist assay; in the data active = inhibition above about 16%, passing the limit was not always enough;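 note: cells stimulated with the agonist NPW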
OX1R antag-2: human HCRTR1 antagonism; CHO/OX1R cells, Fluo-8 calcium fluorescence, orexin A; inhibition, % at 5 µM; 0.43% of 330,000 active;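 active = inhibition above its plate's threshold, mean inhibition of all tested compounds on the plate plus 3 SD, cut at about 37% in these data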
GalR3 antag: antagonists of human GalR3; O60755; HEK293 GalR3-CNG cAMP membrane potential fluorescence; galR3 body fused to GalR1 C-terminus; inhibition, % at 3 µM; 0.44% of 360,000 active;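 active = inhibition above the screen-wide average plus 3 SD, cut at about 13% in these data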;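 note: forskolin and galanin both at EC90 stimulate the cells; cAMP rise reported by CNG channel membrane potential dye signal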
Target sequence (O60755 1-299 limits assumed): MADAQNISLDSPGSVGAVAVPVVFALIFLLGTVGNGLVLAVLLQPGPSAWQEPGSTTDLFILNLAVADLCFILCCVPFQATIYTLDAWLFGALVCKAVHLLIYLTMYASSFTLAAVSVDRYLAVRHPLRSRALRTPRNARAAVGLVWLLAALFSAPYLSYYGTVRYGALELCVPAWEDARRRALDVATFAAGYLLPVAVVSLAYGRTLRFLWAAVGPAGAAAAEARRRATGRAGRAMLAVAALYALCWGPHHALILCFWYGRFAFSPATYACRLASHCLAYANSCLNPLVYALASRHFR
CHO parental Ca: counter-screen for OX1R antagonists: effect in parental CHO cells; AID 463079; 0.63% of 330,000 active; parental CHO-K1, ATP-induced calcium, Fluo-8 fluorescence; inhibition, % at 5.6 µM;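 active = inhibition above that plate's mean sample inhibition plus 3 SD, cut at about 26% in these data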
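Test system: untransfected parental CHO cell line. Compound: one dose, 5.6 µM nominal. Detection: intracellular calcium via Fluo-8 no-wash fluorescent dye. Measure: % inhibition. Benchmarks: ATP-challenged DMSO wells low, unchallenged DMSO wells high.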
GPR7 antag conf: human GPR7 antagonism, confirmation assay; shares compounds with GPR7 antagonist; GPR7-expressing cells, calcium fluorescence antagonist mode; inhibition, % at 4.4 µM; 52% of 2,400 active; AID 1952; in the data active = inhibition above about 24%;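 note: stimulated with the GPR7 agonist NPW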
MCHR1 antagonist: antagonizes human MCHR1, a GPR7 antagonist counter-screen; shares compounds with GPR7 antagonist; MCHR1-expressing cells, fluorescence antagonist assay; inhibition, % at 4.4 µM; 62% of 2,400 active; in the data active = inhibition above about 22%
Large screens that a line does not name were inactive (follow-up assays come after a bar, where shown). Shown are actives, neighbours in structure and some others; about 3.1% of the full set was active somewhere.

CN(C)CCCN(C(=O)c1ccc2c(c1)OCCO2)c1nc2ccc(Cl)cc2s1	GPR7 antagonist 51.1 | GPR7 antag conf 61.0 | MCHR1 antagonist 45.6
COCc1cccc(-c2csc(C(O)c3ccccc3)n2)c1 (stereo not drawn)	none (no result: OX1R antag-1, GPR7 antagonist, OX1R antag-2, CHO parental Ca)
CCOC1=C2[C@H]([C@H]3C(=O)N(c4ccccc4)C(=O)[C@H]3C1)[C@@H](C(C)C)N(S(=O)(=O)c1ccc(C)cc1)[C@H]2c1ccccc1	none (no result: OX1R antag-1, GPR7 antagonist, OX1R antag-2, CHO parental Ca)
Cc1cc(SCc2cccc([N+](=O)[O-])c2)nc(=O)[nH]1	none
CC(C)CNC(=S)NC(=O)c1csc([N+](=O)[O-])c1	none
CC(C(=O)Nc1nccs1)c1ccc([N+](=O)[O-])cc1 (stereo not drawn)	GPR7 antagonist 37 | GPR7 antag conf inactive | MCHR1 antagonist inactive
NC(=O)c1ccc(/C=N/O)[n+](Cc2ccccc2)c1	none
O=C1N(c2ccccc2)C[C@@H]2C[C@@H](c3cc4ccccc4o3)N3CCC[C@@]123	GPR7 antagonist 25.3 (no result: OX1R antag-1, OX1R antag-2, CHO parental Ca) | GPR7 antag conf inactive | MCHR1 antagonist inactive
O=C(O)CSc1ncnc2nc[nH]c12	none
N#CC(C#N)=C1C=C2C=C(N3CCCCCC3)CCC2CC1 (stereo not drawn)	GPR7 antagonist 72 (no result: OX1R antag-1, OX1R antag-2, CHO parental Ca) | GPR7 antag conf 97 | MCHR1 antagonist 110
O=C(Nc1ccccn1)c1ccc2ccccc2c1O	none
C[C@H](CO)N1C[C@H](C)[C@@H](CN(C)Cc2cccc(F)c2)Oc2cc(-c3cccc(C#N)c3)ccc2S1(=O)=O	none (no result: OX1R antag-1, GPR7 antagonist, OX1R antag-2, CHO parental Ca)
Cc1ccc(S(=O)(=O)/N=C(\N)Nc2nc(C)c3cc(C)c(C)cc3n2)cc1	GPR7 antagonist 30.4 | GPR7 antag conf inactive | MCHR1 antagonist inactive
CN1CCN(C2=CC3=CC(=C(C#N)C#N)CCC3CC2)CC1 (stereo not drawn)	GPR7 antagonist 59 (no result: OX1R antag-1, OX1R antag-2, GalR3 antag, CHO parental Ca) | GPR7 antag conf 76 | MCHR1 antagonist 90
Cc1nc(C(=O)Nc2ccc(Cl)cc2)nn1-c1ccc([N+](=O)[O-])cc1	GPR7 antagonist 31 | GPR7 antag conf inactive | MCHR1 antagonist inactive
CC1CCC2(CC1)NC(=O)N(CC(=O)Nc1ccc3c(c1)CCC3)C2=O (stereo not drawn)	none
O=C(CSc1ccc([N+](=O)[O-])cn1)Nc1nccs1	none
COc1ccccc1-c1cc(C(=O)NC2CCN(C)CC2)c2ccc(Cl)c(C)c2n1	GPR7 antagonist 43.1 | GPR7 antag conf 69.3 | MCHR1 antagonist 80.9
Cc1[nH]nc2c1C(c1cccs1)C(C#N)=C(N)O2 (stereo not drawn)	GPR7 antagonist 40 | GPR7 antag conf inactive | MCHR1 antagonist inactive
COc1cc(C(O)c2nc(-c3csc4ccccc34)cs2)ccc1F (stereo not drawn)	none (no result: OX1R antag-1, GPR7 antagonist, OX1R antag-2, CHO parental Ca)
CC(C)(C)c1ccc(-c2cc(NC(=O)Cc3c[nH]c4ccccc34)ccc2Nc2cccnc2)cc1	none (no result: OX1R antag-1, GPR7 antagonist, OX1R antag-2, CHO parental Ca)
CCCCCCCCN1C(=O)N(Cc2ccc(OC)cc2)S(=O)(=O)c2ccc(F)cc21	none (no result: OX1R antag-1, GPR7 antagonist, OX1R antag-2, CHO parental Ca)
Cc1nc2n(n1)C(O)c1cc([N+](=O)[O-])ccc1S2 (stereo not drawn)	OX1R antag-1 92.5, GPR7 antagonist 30.6 (no result: GalR3 antag) | GPR7 antag conf inactive | MCHR1 antagonist inactive
COc1ccccc1N1CCN(S(=O)(=O)CCNC(=O)CCc2ccccc2)CC1	none (no result: OX1R antag-1, GPR7 antagonist, OX1R antag-2, CHO parental Ca)
Cc1nc2ccccn2c(=O)c1NC(=O)c1ccc2c(c1)OCO2	none (no result: OX1R antag-1, GPR7 antagonist, OX1R antag-2, CHO parental Ca)
Cc1cn([C@H]2C[C@H](O)[C@@H](/C=C/C(=O)NCCN3CCCCC3)O2)c(=O)[nH]c1=O	none (no result: OX1R antag-1, GPR7 antagonist, OX1R antag-2, CHO parental Ca)
COc1ccc(CN2CCN(CC(O)Cn3c4ccccc4c4ccccc43)CC2)cc1 (stereo not drawn)	GPR7 antagonist 23.1 | GPR7 antag conf 46.7 | MCHR1 antagonist 67.9
OCc1ccc(-c2cccc3nccn23)cc1	none (no result: OX1R antag-1, GPR7 antagonist, OX1R antag-2, CHO parental Ca)
COc1ccc(CC(=O)N2CCNC2=O)cc1	GPR7 antagonist 29.9 | GPR7 antag conf inactive | MCHR1 antagonist inactive
CCc1ccc(CNC(=O)Cn2nc(-c3ccccc3)ccc2=O)cc1	GPR7 antagonist 31 | GPR7 antag conf inactive | MCHR1 antagonist inactive
c1ccc2c(c1)Nc1cc3ccccc3cc1O2	none (no result: OX1R antag-1, GPR7 antagonist, OX1R antag-2, CHO parental Ca)
